Measurements: ChEMBL document CHEMBL1649143, “In vitro activities of fluconazole and voriconazole against clinical isolates of Candida spp. determined by disk diffusion testing in Turin, Italy” (2009)
Converted amounts (≈) assume the structure as drawn.

Tests used:
Pichia fermentans = experiment: Antifungal activity against Candida lambica assessed as percent susceptible isolates at 25 ug/disc by CLSI M44-A disk diffusion method; assay type: functional
Method in brief: (§1)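 Clinical yeast isolates tested by agar disk diffusion per CLSI M44-A. Zone diameters were converted to MICs by an automated zone-reading system applying species-specific linear regression against reference dilution MICs. Isolates were classed as susceptible, susceptible-dose dependent or resistant using CLSI MIC breakpoints, and reported as number and percent susceptible per species.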

Diutina rugosa = experiment: Antifungal activity against Candida rugosa assessed as percent susceptible isolates at 25 ug/disc by CLSI M44-A disk diffusion method; assay type: functional; method in brief: as §1
Candida albicans [1] = experiment: Antifungal activity against Candida albicans by reference dilution method; assay type: functional
Candida albicans [2] = experiment: Antifungal activity against Candida albicans assessed as percent susceptible isolates at 25 ug/disc by CLSI M44-A disk diffusion method; assay type: functional
Method in brief: (§2)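 Agar disk diffusion per CLSI M44-A on clinical Candida isolates collected in Turin, Italy; 1,024 isolates tested in total. Each isolate was classed as susceptible (S), susceptible-dose dependent (SDD) or resistant (R), and the percentage of isolates per species in each category was reported.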

Kluyveromyces marxianus [3] = experiment: Antifungal activity against Candida kefyr assessed as percent susceptible isolates at 25 ug/disc by CLSI M44-A disk diffusion method; assay type: functional; method in brief: as §2
Nakaseomyces glabratus [4] = experiment: Antifungal activity against Candida glabrata assessed as percent susceptible isolates at 25 ug/disc by CLSI M44-A disk diffusion method; assay type: functional; method in brief: as §2
Candida tropicalis [5] = experiment: Antifungal activity against Candida tropicalis assessed as dose dependent percent susceptible isolates at 25 ug/disc by CLSI M44-A disk diffusion method; assay type: functional; method in brief: as §2
Nakaseomyces glabratus [6] = experiment: Antifungal activity against Candida glabrata by reference dilution method; assay type: functional
Candida parapsilosis [7] = experiment: Antifungal activity against Candida parapsilosis assessed as percent susceptible isolates at 25 ug/disc by CLSI M44-A disk diffusion method; assay type: functional; method in brief: as §2
Pichia kudriavzevii [8] = experiment: Antifungal activity against Candida krusei assessed as percent susceptible isolates at 25 ug/disc by CLSI M44-A disk diffusion method; assay type: functional; method in brief: as §2
[Candida] intermedia = Antifungal activity against Candida intermedia assessed as percent susceptible isolates at 25 ug/disc by CLSI M44-A disk diffusion method; assay type: functional, Sungouiella intermedia; method in brief: as §1
Nakaseomyces glabratus [9] = experiment: Antifungal activity against Candida glabrata assessed as percent resistant isolates at 25 ug/disc by CLSI M44-A disk diffusion method; assay type: functional; method in brief: as §2
[10] = Antifungal activity against Candida membranifaciens assessed as percent susceptible isolates at 25 ug/disc by CLSI M44-A disk diffusion method; assay type: functional; method in brief: as §1
Candida parapsilosis [11] = experiment: Antifungal activity against Candida parapsilosis assessed as dose dependent percent susceptible isolates at 25 ug/disc by CLSI M44-A disk diffusion method; assay type: functional; method in brief: as §2
Candida albicans [12] = experiment: Antifungal activity against Candida albicans assessed as dose dependent percent susceptible isolates at 25 ug/disc by CLSI M44-A disk diffusion method; assay type: functional; method in brief: as §2
Candida parapsilosis [13] = experiment: Antifungal activity against Candida parapsilosis by reference dilution method; assay type: functional; conditions: Lodderomyces parapsilosis
Pichia kudriavzevii [14] = experiment: Antifungal activity against Candida krusei assessed as dose dependent percent susceptible isolates at 25 ug/disc by CLSI M44-A disk diffusion method; assay type: functional; method in brief: as §2
Candida albicans [15] = experiment: Antifungal activity against Candida albicans assessed as percent resistant isolates at 25 ug/disc by CLSI M44-A disk diffusion method; assay type: functional; method in brief: as §2
Pichia kudriavzevii [16] = experiment: Antifungal activity against Candida krusei by reference dilution method; assay type: functional
Candida tropicalis [17] = experiment: Antifungal activity against Candida tropicalis assessed as percent resistant isolates at 25 ug/disc by CLSI M44-A disk diffusion method; assay type: functional; method in brief: as §2
Kluyveromyces marxianus [18] = experiment: Antifungal activity against Candida kefyr assessed as percent resistant isolates at 25 ug/disc by CLSI M44-A disk diffusion method; assay type: functional; method in brief: as §2
Pichia norvegensis [19] = experiment: Antifungal activity against Candida norvegensis assessed as percent resistant isolates at 25 ug/disc by CLSI M44-A disk diffusion method; assay type: functional; method in brief: as §2
Clavispora lusitaniae = experiment: Antifungal activity against Candida lusitaniae assessed as percent susceptible isolates at 25 ug/disc by CLSI M44-A disk diffusion method; assay type: functional; method in brief: as §1
Candida tropicalis [20] = experiment: Antifungal activity against Candida tropicalis assessed as percent susceptible isolates at 25 ug/disc by CLSI M44-A disk diffusion method; assay type: functional; method in brief: as §2
[21] = Antifungal activity against Candida holmii assessed as percent susceptible isolates at 25 ug/disc by CLSI M44-A disk diffusion method; assay type: functional; conditions: Kazachstania exigua; method in brief: as §1
Cyberlindnera jadinii = experiment: Antifungal against Candida utilis assessed as percent susceptible isolates at 25 ug/disc by CLSI M44-A disk diffusion method; assay type: functional; method in brief: as §1
Pichia kudriavzevii [22] = experiment: Antifungal activity against Candida krusei assessed as percent resistant isolates at 25 ug/disc by CLSI M44-A disk diffusion method; assay type: functional; method in brief: as §2
Candida = experiment: Antifungal activity against Candida sp. by reference dilution method; assay type: functional
Pichia norvegensis [23] = experiment: Antifungal activity against Candida norvegensis assessed as dose dependent percent susceptible isolates at 25 ug/disc by CLSI M44-A disk diffusion method; assay type: functional; method in brief: as §2
Pichia norvegensis [24] = experiment: Antifungal activity against Candida norvegensis by reference dilution method; assay type: functional
Candida tropicalis [25] = experiment: Antifungal activity against Candida tropicalis by reference dilution method; assay type: functional
Nakaseomyces glabratus [26] = experiment: Antifungal activity against Candida glabrata assessed as dose dependent percent susceptible isolates at 25 ug/disc by CLSI M44-A disk diffusion method; assay type: functional; method in brief: as §2
Kluyveromyces marxianus [27] = experiment: Antifungal activity against Candida kefyr by reference dilution method; assay type: functional
[28] = Antifungal activity against Candida humicola assessed as percent susceptible isolates at 25 ug/disc by CLSI M44-A disk diffusion method; assay type: functional; method in brief: as §1

With `OC(Cn1cncn1)(Cn1cncn1)c1ccc(F)cc1F` [FLUCONAZOLE] the Activity (Pichia fermentans) was 92.9%, the Activity (Diutina rugosa) was 92.9% and the MIC50 (Candida albicans [1]) was 0.5 µg/mL (≈ 1.63 µM). For the same compound, the MIC90 (Candida albicans [1]) was 4 µg/mL (≈ 13.1 µM), the Activity (Candida albicans [2]) was 98% and the Activity (Kluyveromyces marxianus [3]) was 96%. For the same compound, the Activity (Nakaseomyces glabratus [4]) was 82%, the Activity (Candida tropicalis [5]) was 3% and the MIC50 (Nakaseomyces glabratus [6]) was 4 µg/mL (≈ 13.1 µM). It also gave an MIC90 (Nakaseomyces glabratus [6]) of 64 µg/mL (≈ 209 µM), an Activity (Candida parapsilosis [7]) of 96% and an Activity (Pichia kudriavzevii [8]) of 11%. For the same compound, the Activity ([Candida] intermedia) was 92.9%, the Activity (Nakaseomyces glabratus [9]) was 9% and the Activity [10] was 92.9%. The Activity (Candida parapsilosis [11]) was 4%, the Activity (Candida albicans [12]) was 1% and the MIC50 (Candida parapsilosis [13]) was 0.5 µg/mL (≈ 1.63 µM). For the same compound, the MIC90 (Candida parapsilosis [13]) was 4 µg/mL (≈ 13.1 µM), the Activity (Pichia kudriavzevii [14]) was 21% and the Activity (Candida albicans [15]) was 1%. It also gave an MIC50 (Pichia kudriavzevii [16]) of 128 µg/mL (≈ 418 µM), an MIC90 (Pichia kudriavzevii [16]) of 256 µg/mL (≈ 836 µM) and an Activity (Candida tropicalis [17]) of 5%. The Activity (Kluyveromyces marxianus [18]) was 4%, the Activity (Pichia norvegensis [19]) was 79% and the Activity (Clavispora lusitaniae) was 92.9%. For the same compound, the Activity (Candida tropicalis [20]) was 92%, the Activity [21] was 92.9% and the Activity (Cyberlindnera jadinii) was 92.9%. It also gave an Activity (Pichia kudriavzevii [22]) of 68%, an MIC50 (Candida) of 2 µg/mL (≈ 6.53 µM) and an MIC90 (Candida) of 128 µg/mL (≈ 418 µM). The Activity (Pichia norvegensis [23]) was 21%, the MIC50 (Pichia norvegensis [24]) was 128 µg/mL (≈ 418 µM) and the MIC90 (Pichia norvegensis [24]) was 256 µg/mL (≈ 836 µM). For the same compound, the MIC50 (Candida tropicalis [25]) was 2 µg/mL (≈ 6.53 µM), the MIC90 (Candida tropicalis [25]) was 16 µg/mL (≈ 52.2 µM) and the Activity (Nakaseomyces glabratus [26]) was 9%. The MIC50 (Kluyveromyces marxianus [27]) was 0.25 µg/mL (≈ 0.816 µM), the MIC90 (Kluyveromyces marxianus [27]) was 0.25 µg/mL (≈ 0.816 µM) and the Activity [28] was 92.9%.
